Assay results from ChEMBL document CHEMBL1629702, “Berberine-INF55 (5-nitro-2-phenylindole) hybrid antimicrobials: effects of varying the relative orientation of the berberine and INF55 components” (Antimicrob Agents Chemother, 2010).
The source made the active and inactive calls. The calls are words filed in the database; no cut-off is given here.

Columns and labels:
Staphylococcus aureus [1] = experiment: Antibacterial activity against NorA-deficient Staphylococcus aureus K1758 after 18 hrs by two fold serial dilution method; format: functional; conditions: K1758, 18 h
How it was run: (§1)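 Broth inoculated at 10⁵ cells/ml and serial 2-fold compound dilutions, run in triplicate. Incubated 18 h at 37°C, with growth read as absorbance at 600 nm. MIC is the lowest concentration giving complete growth inhibition.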

Staphylococcus aureus [2] = experiment: Increase in ethidium bromide uptake in NorA-deficient Staphylococcus aureus K1758 at 3 uM by fluorescence assay in presence of INF55; format: functional, organism-based
How it was run: (§2)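 S. aureus was grown at 37°C to OD600 1.5, washed in PBS, then energised for 1 h at 37°C in PBS with 10 mM dextrose (OD ~0.8). Cells were washed and diluted to OD ~0.3 in PBS. Hybrid or INF55 was added before ethidium bromide, all at 3 μM. Fluorescence was read at ex 530/em 600 nm, with cell-free compound background subtracted. At least triplicate.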

[3] = target: T1, Quinolone resistance protein NorA (Staphylococcus aureus) (UniProt P0A0J7); experiment: Inhibition of NorA in Staphylococcus aureus 8325-4 assessed as increase in ethidium bromide uptake at 3 uM by fluorescence assay in presence of INF55; how it was run: as §2
T1 sequence (whole entry): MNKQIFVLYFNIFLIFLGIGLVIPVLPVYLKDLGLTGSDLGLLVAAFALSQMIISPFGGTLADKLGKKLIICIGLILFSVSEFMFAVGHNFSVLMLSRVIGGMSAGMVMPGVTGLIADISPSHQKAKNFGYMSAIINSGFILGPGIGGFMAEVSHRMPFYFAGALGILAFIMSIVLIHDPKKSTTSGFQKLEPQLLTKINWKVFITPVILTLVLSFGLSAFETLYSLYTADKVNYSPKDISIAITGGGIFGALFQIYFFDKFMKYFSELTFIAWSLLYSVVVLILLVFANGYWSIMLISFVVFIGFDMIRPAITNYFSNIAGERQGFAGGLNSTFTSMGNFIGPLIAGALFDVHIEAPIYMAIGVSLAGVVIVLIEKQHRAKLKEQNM

Staphylococcus aureus [4] = experiment: Increase in ethidium bromide uptake in NorA-deficient Staphylococcus aureus K1758 at 3 uM by fluorescence assay; format: functional, organism-based; how it was run: as §2
Enterococcus faecalis [5] = experiment: Antibacterial activity against Enterococcus faecalis infected in Caenorhabditis elegans assessed as organism survival at 20 uM; format: functional, organism-based
How it was run: (§3)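 Gravid glp-4(bn2) sek-1(km4) adults were bleached for eggs, hatched at 15°C for 2 days, then grown on E. coli HB101 at 25°C for 52 h. Sterile adults were infected on E. faecalis MMH594 lawns (kanamycin 80 μg/ml) for 15 h at 15°C. Worms were sorted 15 per well into 20% BHI, 60% M9, kanamycin, nystatin and 1% DMSO, then kept 5 days at 26.3°C. Survival was scored from bright-field images, with median survival (LT50) as the read-out.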

[6] = target: T1, Quinolone resistance protein NorA (Staphylococcus aureus); experiment: Inhibition of NorA in Staphylococcus aureus 8325-4 assessed as ethidium bromide uptake at 3 uM by fluorescence assay; how it was run: as §2
Staphylococcus aureus [7] = experiment: Antibacterial activity against wild-type Staphylococcus aureus 8325-4 after 18 hrs by two fold serial dilution method; format: functional; conditions: 8325-4, 18 h; how it was run: as §1
Staphylococcus aureus [8] = experiment: Antibacterial activity against Staphylococcus aureus K2378 overexpressing NorA after 18 hrs by two fold serial dilution method; format: functional; conditions: K2378, 18 h; how it was run: as §1
[9] = target: T1, Quinolone resistance protein NorA (Staphylococcus aureus); experiment: Inhibition of NorA in Staphylococcus aureus K2378 overexpressing NorA assessed as ethidium bromide uptake at 3 uM by fluorescence assay in presence of INF55; how it was run: as §2
[10] = target: T1, Quinolone resistance protein NorA (Staphylococcus aureus); experiment: Inhibition of NorA in Staphylococcus aureus K2378 overexpressing NorA assessed as increase in ethidium bromide uptake at 3 uM by fluorescence assay in presence of INF55; how it was run: as §2
[11] = target: T1, Quinolone resistance protein NorA (Staphylococcus aureus); experiment: Inhibition of NorA in Staphylococcus aureus K2378 overexpressing NorA assessed as ethidium bromide uptake at 3 uM by fluorescence assay; how it was run: as §2
[12] = target: T1, Quinolone resistance protein NorA (Staphylococcus aureus); experiment: Inhibition of NorA in Staphylococcus aureus K2378 overexpressing NorA assessed as decrease in Berberine MIC
[13] = target: T1, Quinolone resistance protein NorA (Staphylococcus aureus); experiment: Inhibition of NorA in Staphylococcus aureus 8325-4 assessed as accumulation of compound at 3 uM by fluorescence assay
How it was run: (§4)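 S. aureus was grown at 37°C to OD600 1.5, washed, then energised for 1 h at 37°C in PBS with 10 mM dextrose. Cells were diluted to OD ~0.3 in PBS, and compounds (berberine ± INF55, or hybrids) were added at 3 μM each. DNA-binding fluorescence increase was followed at ex 355/em 517 nm, in arbitrary units, with background subtracted. At least three independent experiments.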

[14] = target: T1, Quinolone resistance protein NorA (Staphylococcus aureus); experiment: Inhibition of NorA in Staphylococcus aureus 8325-4 assessed as accumulation of Berberine at 3 uM by fluorescence assay in presence of INF55; how it was run: as §4
Staphylococcus aureus [15] = experiment: Cellular uptake in NorA-deficient Staphylococcus aureus K1758 assessed as accumulation of compound at 3 uM by fluorescence assay; format: ADME, organism-based; conditions: in vivo
How it was run: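 K1758 (ΔnorA) cells grown at 37°C to OD600 1.5, washed twice in PBS, then energized 1 h at 37°C with aeration in PBS plus 10 mM dextrose at OD ~0.8. Cells washed again and diluted to OD ~0.3 in PBS. Compound added at 3 μM. DNA-binding fluorescence read at ex 355/em 517 nm, cell-free background subtracted, arbitrary units; ≥3 independent experiments.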

[16] = target: T1, Quinolone resistance protein NorA (Staphylococcus aureus); experiment: Inhibition of NorA in Staphylococcus aureus 8325-4 assessed as assessed as accumulation of compound at 3 uM by fluorescence assay; how it was run: as §4
[17] = target: T1, Quinolone resistance protein NorA (Staphylococcus aureus); experiment: Inhibition of NorA in Staphylococcus aureus 8325-4 assessed as decrease in Berberine MIC
Staphylococcus aureus [18] = experiment: Antibacterial activity against NorA-deficient Staphylococcus aureus K1758 after 18 hrs by two fold serial dilution method in presence of INF55; format: functional, organism-based
[19] = target: T1, Quinolone resistance protein NorA (Staphylococcus aureus); experiment: Inhibition of NorA in Staphylococcus aureus K2378 overexpressing NorA assessed as accumulation of Berberine at 3 uM by fluorescence assay in presence of INF55; how it was run: as §4
[20] = target: T1, Quinolone resistance protein NorA (Staphylococcus aureus); experiment: Inhibition of NorA in Staphylococcus aureus K2378 overexpressing NorA assessed as accumulation of compound at 3 uM by fluorescence assay; how it was run: as §4
Enterococcus faecalis [21] = experiment: Antibacterial activity against Enterococcus faecalis infected in Caenorhabditis elegans assessed as organism survival at 8.6 uM; format: functional, organism-based; how it was run: as §3

Row | Compound | MIC (Staphylococcus aureus [1]) | Activity (Staphylococcus aureus [2]) | inhibition [3] | Activity (Staphylococcus aureus [4]) | Activity (Enterococcus faecalis [5]) | inhibition [6] | MIC (Staphylococcus aureus [7]) | MIC (Staphylococcus aureus [8]) | inhibition [9] | inhibition [10] | inhibition [11] | further results
1 | COc1ccc2c(Cc3cccc(-c4cc5cc([N+](=O)[O-])ccc5[nH]4)c3)c3[n+](cc2c1OC)CCc1cc2c(cc1-3)OCO2 | 20.1 µM | Active | Active | Active | Active | Active | 20.1 µM | 20.1 µM | inactive | Active | Active | 
2 | COc1ccc2c(Cc3ccccc3-c3cc4cc([N+](=O)[O-])ccc4[nH]3)c3[n+](cc2c1OC)CCc1cc2c(cc1-3)OCO2 | 9.4 µM |  |  |  |  |  | 9.4 µM | 18.8 µM |  |  |  | 
3 | COc1ccc2cc3[n+](cc2c1OC)CCc1cc2c(cc1-3)OCO2.[Cl-] [BERBERINE CHLORIDE] | 40 µM |  |  |  |  |  | 325 µM | > 650 µM |  |  |  | Activity [12]: Active; inhibition [13]: inactive; inhibition [14]: Active; Drug uptake (Staphylococcus aureus [15]): Active; inhibition [16]: Active; Activity [17]: Active; Activity (Staphylococcus aureus [18]): Active; inhibition [19]: Active; inhibition [20]: inactive
4 | COc1ccc2c(Cc3ccc(-c4cc5cc([N+](=O)[O-])ccc5[nH]4)cc3)c3[n+](cc2c1OC)CCc1cc2c(cc1-3)OCO2 | 20.1 µM | Active | Active | Active | Active | Active | 40.2 µM | 40.2 µM | inactive | Active | Active | 
5 | CN[C@H](CC(C)C)C(=O)N[C@H]1C(=O)N[C@@H](CC(N)=O)C(=O)N[C@H]2C(=O)N[C@H]3C(=O)N[C@H](C(=O)N[C@H](C(=O)O)c4cc(O)cc(O)c4-c4cc3ccc4O)[C@H](O)c3ccc(c(Cl)c3)Oc3cc2cc(c3O[C@@H]2O[C@H](CO)[C@@H](O)[C@H](O)[C@H]2O[C@H]2C[C@](C)(N)[C@H](O)[C@H](C)O2)Oc2ccc(cc2Cl)[C@H]1O |  |  |  |  |  |  |  |  |  |  |  | Activity (Enterococcus faecalis [21]): Active
